Source: ChEMBL document CHEMBL3616436, “Synthesis, cytotoxicity and antimicrobial activity of thiourea derivatives incorporating 3-(trifluoromethyl)phenyl moiety” (Eur J Med Chem, 2015)
Values after ≈ are worked out from the molar mass of the structure shown.

Tests used:
Staphylococcus aureus [1] = test: Antimicrobial activity against hospital methicillin-resistant Staphylococcus aureus 54/05 after 18 hrs by twofold serial microdilution method; type: functional; settings: 54/05, 18 h
Procedure, shortened: (§1)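 Twofold serial microdilution in Mueller-Hinton broth. Compound stock was made in DMSO and diluted in sterile water. Tested range was 0.125–512 µg/mL. Final inoculum was 10^5 CFU/mL. Plates were incubated 18 h at 35 °C. MIC is the lowest concentration preventing visible growth.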

Bacillus subtilis = test: Antimicrobial activity against Bacillus subtilis ATCC 6633 at 400 ug after 18 hrs by disc-diffusion method; type: functional; settings: ATCC 6633, 18 h, read-out: IZ
Procedure, shortened: (§2)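 Disc diffusion on Mueller-Hinton II agar per CLSI; 9 mm paper discs loaded with 400 µg compound from DMSO solution, dried, placed on agar; growth inhibition zone diameter read after 18 h at 35°C.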

[2] = test system: Staphylococcus epidermidis; test: Ratio of ciprofloxacin MIC to compound MIC for hospital methicillin-resistant Staphylococcus epidermidis 24/04 after 18 hrs by twofold serial microdilution method; type: functional
Staphylococcus aureus [3] = test: Ratio of ciprofloxacin MIC to compound MIC for hospital methicillin-resistant Staphylococcus aureus 79/05 after 18 hrs by twofold serial microdilution method; type: functional
Procedure, shortened: (§3)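 Ratio of MICs for ciprofloxacin and test agent, each from twofold serial broth microdilution in Mueller-Hinton broth following CLSI guidelines. DMSO stock was diluted in sterile water to 0.125–512 µg/mL, with a final inoculum of 10^5 CFU/mL.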

[4] = test system: Staphylococcus epidermidis; test: Antimicrobial activity against hospital methicillin-resistant Staphylococcus epidermidis 63/04 after 18 hrs by twofold serial microdilution method; type: functional; settings: 63/04, 18 h; procedure, shortened: as §1
Micrococcus luteus = test: Antimicrobial activity against Micrococcus luteus ATCC 9341 at 400 ug after 18 hrs by disc-diffusion method; type: functional; settings: ATCC 9341, 18 h, read-out: IZ; procedure, shortened: as §2
Staphylococcus aureus [5] = test: Antimicrobial activity against Staphylococcus aureus NCTC 4163 at 400 ug after 18 hrs by disc-diffusion method; type: functional; settings: NCTC 4163, 18 h, read-out: IZ; procedure, shortened: as §2
Staphylococcus aureus [6] = test: Ratio of ciprofloxacin MIC to compound MIC for hospital methicillin-resistant Staphylococcus aureus 54/05 after 18 hrs by twofold serial microdilution method; type: functional; procedure, shortened: as §3
[7] = test system: Staphylococcus epidermidis; test: Antimicrobial activity against hospital methicillin-resistant Staphylococcus epidermidis 24/04 after 18 hrs by twofold serial microdilution method; type: functional; settings: 24/04, 18 h; procedure, shortened: as §1
Staphylococcus aureus [8] = test: Antimicrobial activity against hospital methicillin-resistant Staphylococcus aureus 57/05 after 18 hrs by twofold serial microdilution method; type: functional; settings: 57/05, 18 h; procedure, shortened: as §1
[9] = test system: Staphylococcus epidermidis; test: Antimicrobial activity against hospital methicillin-resistant Staphylococcus epidermidis 151/04 after 18 hrs by twofold serial microdilution method; type: functional; settings: 151/04, 18 h; procedure, shortened: as §1
[10] = test system: Staphylococcus epidermidis; test: Antimicrobial activity against hospital methicillin-resistant Staphylococcus epidermidis 23/04 after 18 hrs by twofold serial microdilution method; type: functional; settings: 23/04, 18 h; procedure, shortened: as §1
Staphylococcus aureus [11] = test: Antimicrobial activity against hospital methicillin-resistant Staphylococcus aureus 522/11 after 18 hrs by twofold serial microdilution method; type: functional; settings: 522/11, 18 h; procedure, shortened: as §1
[12] = test system: Staphylococcus epidermidis; test: Antimicrobial activity against hospital methicillin-resistant Staphylococcus epidermidis 62/04 after 18 hrs by twofold serial microdilution method; type: functional; settings: 62/04, 18 h; procedure, shortened: as §1
[13] = test system: Staphylococcus epidermidis; test: Antimicrobial activity against Staphylococcus epidermidis ATCC 12228 after 18 hrs by twofold serial microdilution method; type: functional; settings: ATCC 12228, 18 h
[14] = test system: Staphylococcus epidermidis; test: Ratio of ciprofloxacin MIC to compound MIC for hospital methicillin-resistant Staphylococcus epidermidis 151/04 after 18 hrs by twofold serial microdilution method; type: functional; procedure, shortened: as §3
Staphylococcus aureus [15] = test: Ratio of ciprofloxacin MIC to compound MIC for hospital methicillin-resistant Staphylococcus aureus 53/05 after 18 hrs by twofold serial microdilution method; type: functional; procedure, shortened: as §3
Staphylococcus aureus [16] = test: Antimicrobial activity against Staphylococcus aureus ATCC 6538 at 400 ug after 18 hrs by disc-diffusion method; type: functional; settings: ATCC 6538, 18 h, read-out: IZ; procedure, shortened: as §2
[17] = test system: Staphylococcus epidermidis; test: Ratio of ciprofloxacin MIC to compound MIC for hospital methicillin-resistant Staphylococcus epidermidis […]/[…] after 18 hrs by twofold serial microdilution method; type: functional, 16/04
Staphylococcus aureus [18] = test: Antimicrobial activity against Staphylococcus aureus ATCC 6538 after 18 hrs by twofold serial microdilution method; type: functional; settings: ATCC 6538, 18 h
Staphylococcus aureus [19] = test: Antimicrobial activity against Staphylococcus aureus ATCC 29213 after 18 hrs by twofold serial microdilution method; type: functional; settings: ATCC 29213, 18 h
Staphylococcus aureus [20] = test: Ratio of ciprofloxacin MIC to compound MIC for hospital methicillin-resistant Staphylococcus aureus 81/05 after 18 hrs by twofold serial microdilution method; type: functional; procedure, shortened: as §3
Staphylococcus aureus [21] = test: Ratio of ciprofloxacin MIC to compound MIC for hospital methicillin-resistant Staphylococcus aureus 573/11 after 18 hrs by twofold serial microdilution method; type: functional; procedure, shortened: as §3
[22] = test system: Staphylococcus epidermidis; test: Antimicrobial activity against Staphylococcus epidermidis ATCC 35984 after 18 hrs by twofold serial microdilution method; type: functional; settings: ATCC 35984, 18 h
[23] = test system: Vesicular stomatitis virus; test: Antiviral activity against Vesicular stomatitis virus ATCC VR 1540 infected in African green monkey Vero 76 cells assessed as reduction of virus-plaque formation after 2 days by crystal violet staining; type: functional, organism-based; settings: ATCC VR 1540, Vero, 48 h
[24] = Antiviral activity against Bovine viral diarrhea virus 1-NADL ATCC VR-534 infected in MDBK cells assessed as protection against virus-induced cytopathogenicity after 3 to 4 days by MTT assay; type: functional, cell-based; settings: Bovine viral diarrhea virus isolates and strains, ATCC VR-534, MDBK
Procedure, shortened: (§4)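 Cells seeded in 96-well plates (BHK 5x10^4, MDBK 3x10^4 cells/well), grown overnight to confluence, infected at m.o.i. 0.01 (BHK for Reo-1, MDBK for BVDV); serial compound dilutions in maintenance medium with 0.5% inactivated FBS added after 1 h; viability by MTT after 3–4 days at 37°C; EC50 for 50% protection by linear regression.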

[25] = test system: Staphylococcus epidermidis; test: Antimicrobial activity against hospital methicillin-resistant Staphylococcus epidermidis 76/04 after 18 hrs by twofold serial microdilution method; type: functional; settings: 76/04, 18 h; procedure, shortened: as §1
[26] = test system: Mycobacterium tuberculosis; test: Antimycobacterial activity against drug-sensitive Mycobacterium tuberculosis Spec. 192; type: functional
Procedure, shortened: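 Classical test-tube successive-dilution method in Youmans' modification of Proskauer and Beck liquid medium with 10% bovine serum. Inoculum came from 14-day cultures. DMSO stock was 10 mg/mL, diluted geometrically in medium. Tubes were incubated at 37 °C. Concentrations tested were 3.1, 6.2, 12.5, 25, 50 and 100 µg/ml. MIC is the minimum concentration inhibiting growth relative to compound-free tubes.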

[27] = test system: Mammalian orthoreovirus 1; test: Antiviral activity against Reovirus type-1 ATCC VR-214 infected in BHK cells assessed as protection against virus-induced cytopathogenicity after 3 to 4 days by MTT assay; type: functional, cell-based; settings: Mammalian orthoreovirus 1, ATCC VR-214, BHK; procedure, shortened: as §4

Question: What does the source list for `FC(F)(F)c1cccc(NC(S)=Nc2ccc(Cl)c(Cl)c2)c1`?
Answer: MIC (Staphylococcus aureus [1]): 2 µg/mL (≈ 5.48 µM); zone of inhibition at 400 µg/disc (Bacillus subtilis): 11 mm; Ratio [2]: 128; Ratio (Staphylococcus aureus [3]): 128; MIC [4]: 2 µg/mL (≈ 5.48 µM); zone of inhibition at 400 µg/disc (Micrococcus luteus): 15 mm; zone of inhibition at 400 µg/disc (Staphylococcus aureus [5]): 15 mm; Ratio (Staphylococcus aureus [6]): 128; MIC [7]: 1 µg/mL (≈ 2.74 µM); MIC (Staphylococcus aureus [8]): 2 µg/mL (≈ 5.48 µM); MIC [9]: 1 µg/mL (≈ 2.74 µM); MIC [10]: 1 µg/mL (≈ 2.74 µM); MIC (Staphylococcus aureus [11]): 1 µg/mL (≈ 2.74 µM); MIC [12]: 1 µg/mL (≈ 2.74 µM); MIC [13]: 2 µg/mL (≈ 5.48 µM); Ratio [14]: 128; Ratio (Staphylococcus aureus [15]): 128; zone of inhibition at 400 µg/disc (Staphylococcus aureus [16]): 14 mm; Ratio [17]: 128; MIC (Staphylococcus aureus [18]): 0.5 µg/mL (≈ 1.37 µM); MIC (Staphylococcus aureus [19]): 0.5 µg/mL (≈ 1.37 µM); Ratio (Staphylococcus aureus [20]): 128; Ratio (Staphylococcus aureus [21]): 128; MIC [22]: 1 µg/mL (≈ 2.74 µM); EC50 [23]: > 16 µM; EC50 [24]: > 10 µM; MIC [25]: 1 µg/mL (≈ 2.74 µM); MIC [26]: 100 µg/mL (≈ 274 µM); EC50 [27]: > 9.5 µM
